Assay outcomes (PubChem BioAssay)
CHRM1 PAM = positive allosteric modulators of human M1 muscarinic receptor | P11229 | CHO-K1 hM1, Fluo-8 calcium fluorescence, ACh EC20; 0% = ACh EC20, 100% = maximal ACh | activation, % at 3 µM | 360,000 tested, 0.088% active; in the data active = activation above about 19%, passing the limit was not always enough
TAAR1 agonist = human TAAR1 agonism; Q96RJ0; CHO RD-HGA16 TAAR1, Fluo-8 calcium fluorescence; vehicle wells 0%, saturating PEA agonist 100%; activation, % at 3 µM; 360,000 tested, 0.99% active; AID 624467;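 active = activation above the mean activation of all test compounds in the run plus 3 SD, cut at about 38% in these data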
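Assay system: CHO-derived RD-HGA16 cells with stable Gα16 and human TAAR1; timing: 17-24 h seeding, 75 min 37 °C dye, 30 min RT; read-out: % activation from peak over basal fluorescence ratio, DMSO-to-PEA scaled; measured by: kinetic Fluo-8 calcium fluorescence; benchmarks: low control DMSO, high control PEA (EC100); doses: 3 µM single concentration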
TAAR1 antag = antagonists of human TAAR1. 360,000 tested, 1.5% active. inhibition, % at 3 µM. AID 624466. Q96RJ0. CHO RD-HGA16 TAAR1, Fluo-8 calcium fluorescence, antagonist;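 active = inhibition above a per-plate cutoff, the mean inhibition of test compounds on that plate plus 3 SD, cut at about 49% in these data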;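 also: 0% = DMSO plus EC80 beta-PEA response and 100% = DMSO alone without agonist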
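Test system: hTAAR1-expressing CHO RD-HGA16 cells, Gα16-coupled; Probe or stimulus: EC80 β-phenethylamine stimulus; Compound dosing: single nominal final test compound concentration of 3 µM; Timing: 140 s kinetic read after compound, 140 s after agonist; Signal: Fluo-8 calcium-sensitive fluorescence; Measure: % inhibition of agonist calcium response; Controls: DMSO and EC80 PEA controls.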
M1 antag = antagonists of human M1 muscarinic receptor; 360,000 tested, 1.3% active; CHO-K1 hM1, Fluo-8 calcium fluorescence, ACh EC80 antagonist; AID 588852; inhibition, % at 3 µM; P11229;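 active = percent inhibition above its own plate's cutoff, namely the mean of that plate's compound wells plus 3 SD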;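 also: peak over basal fluorescence ratio during 140 s after agonist addition; 0% = ACh EC80 plus DMSO and 100% = DMSO alone without agonist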
HTR2A ag = activates the mouse 5-HT2A serotonin receptor; P35363; CHO-K1 mHTR2A beta-arrestin complementation, luminescence; percent of 30 µM serotonin response; activation, % at 7.6 µM; 360,000 tested, 0.66% active;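 active = activation above a run cutoff, the mean activation of all tested compounds plus 3 SD, cut at about 14% in these data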;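 also: 0% = plate median of compound wells and 100% = 30 µM serotonin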
Target sequence (P35363 whole entry, looked up): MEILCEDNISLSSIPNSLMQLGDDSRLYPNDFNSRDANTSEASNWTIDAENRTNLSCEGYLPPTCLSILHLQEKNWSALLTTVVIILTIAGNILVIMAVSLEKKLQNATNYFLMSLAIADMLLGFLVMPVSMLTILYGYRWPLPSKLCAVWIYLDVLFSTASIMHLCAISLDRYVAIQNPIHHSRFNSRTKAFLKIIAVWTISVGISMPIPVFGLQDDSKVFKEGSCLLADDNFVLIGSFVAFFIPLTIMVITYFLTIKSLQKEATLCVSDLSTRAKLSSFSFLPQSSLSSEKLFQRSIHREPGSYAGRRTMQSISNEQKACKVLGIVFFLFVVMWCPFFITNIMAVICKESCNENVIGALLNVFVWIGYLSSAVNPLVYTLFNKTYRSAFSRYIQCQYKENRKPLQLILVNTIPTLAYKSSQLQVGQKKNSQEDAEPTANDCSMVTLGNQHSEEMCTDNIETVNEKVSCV
CHRM1 agonist = activates human CHRM1 receptor; activation, % at 3 µM; CHO-K1 hM1, Fluo-8 calcium fluorescence, agonist mode; 0% DMSO, 100% acetylcholine EC100; 360,000 tested, 0.33% active; AID 588814; P11229;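 active = activation above the run's mean compound activation plus 3 SD, cut at about 16% in these data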;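 also: peak over basal fluorescence ratio within a 140 s kinetic read after compound addition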
OPRM1 ag = counter-screen for mouse HTR2A agonists: human mu opioid receptor agonists; U2OS OPRM1 beta-arrestin PathHunter, luminescence; DMSO 0%, DAMGO 9.3 µM 100%; activation, % at 9.3 µM; shares compounds with HTR2A ag; AID 624380; 2,300 tested, 5.3% active;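 active = mean activation above the mean of DMSO-only wells plus 3 SD, cut at about 0.5% in these data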
m5-HT2A ag conf = confirmation of mouse HTR2A serotonin receptor agonists | shares compounds with HTR2A ag | activation, % at 7.6 µM | CHO-K1 PathHunter beta-arrestin recruitment, luminescence; DMSO 0%, 30 µM serotonin 100% | AID 624381 | 2,300 tested, 19% active;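 active = mean activation across triplicates above the hit threshold derived in the original primary screen, cut at about 15% in these data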
Numbers without * were called inactive; . = no result shown; ! = a repeat was not active. Hits are enriched below; roughly 3.9% of the tested compounds scored in any of these assays.

SMILES	CHRM1 PAM	TAAR1 agonist	TAAR1 antag	M1 antag	HTR2A ag	CHRM1 agonist	OPRM1 ag	m5-HT2A ag conf
CC1=NN=C(c2ccc(N)cc2)c2cc3c(cc2C1)OCO3	3.0	8.0	-36.9	-23.4	31.4*	-2.9	-0.5	39.8*
S=P(NC1CCCCC1)(N1CC1)N1CC1	-1.2	-0.5	-21.8	7.7	2.5	-3.8	.	.
CC(=O)c1cccc(OCC(O)CN2CC=C(c3ccccc3)CC2)c1 (configuration not stated)	-6.4	9.0	-6.2	-1.6	18.6*	-7.0	-0.7	79.5*
COc1ccc2[nH]cc(CCN)c2c1	-2.0	4.7	2.8	-4.1	51.9*	-3.6	-0.5	27.7*
O=C(CCCc1ccc(N(CCCl)CCCl)cc1)NCc1ccccc1	-1.0	0.0	0.9	-0.5	3.4	-2.1	.	.
Clc1ccccc1NC1=NCCCS1	-0.8	1.4	-0.1	0.5	-7.6	-13.9	.	.
N#CC12CNCC1CN=N2 (configuration not stated)	7.1	2.2	-2.0	-2.1	22.5*	-1.2	-0.4	3.5
Cc1ccc(NC2=NCCCS2)c(C)c1C	-12.8	0.4	-15.0	14.1	18.5*	-11.1	-0.4	14.8*
CC(C)(O)/C=C/C(=O)C(C)(O)C1C(O)CC2(C)C3CC=C4C(C=C(O)C(=O)C4(C)C)C3(C)C(=O)CC12C (configuration not stated)	9.7	1.6	-13.9	-17.6	29.9*	-3.2	0.0	7.8
CC12CC3CC(C)(C1)CC(N)(C3)C2	-11.6	13.9	-7.5	5.4	18.0*!	-0.3	-0.5	3.7
COc1ccc2c(c1)C13CCN4CC5=CCOC6CC(=O)N2C1C6C5CC43 (configuration not stated)	6.5	9.7	-13.0	-4.8	2.7	-0.9	.	.
CCCCCCC(C)(C)c1ccc([C@@H]2C[C@H](O)CC[C@H]2CCCO)c(O)c1	2.4	2.1	-2.8	-22.1	29.2*	2.9	0.8*	22.6*
CCCN1CCc2cccc3c2[C@H]1Cc1ccc(O)c(O)c1-3	7.1	.	.	-24.2	61.7*	-4.8	1.4*	135.7*
O=S(=O)(c1cc(Cl)cc(Cl)c1)N1Cc2cc(-c3cccc(F)c3)ccc2-n2nncc2C1	10.4	3.1	-13.3	-3.1	14.5*	-4.0	-0.3	-1.5
CCOc1ccccc1CN1CCCC(C(=O)c2cc(F)ccc2F)C1 (configuration not stated)	-14.6	-1.7	-12.1	12.8	-10.0	-8.0	.	.
CCN(CC)C(=O)N[C@H]1C[C@@H]2c3cccc4[nH]cc(c34)C[C@H]2N(C)C1	2.3	2.3	5.5	-26.7	38.9*	-2.5	-0.7	92.8*
CCCCn1c(O)c(/C=C/C=Nc2ccccc2)c(=O)[nH]c1=O	-1.4	15.8	16.2	5.7	-3.2	0.2	.	.
CC[C@H](C)[C@@H]1NC(=O)[C@@H](CC(C)C)NC(=O)[C@H](C(C)C)NC(=O)[C@H]2CSSC[C@H](NC1=O)C(=O)N2	2.1	20.4	-23.0	-20.8	56.8*	-2.6	1.7*	40.5*
CC(N)Cc1c[nH]c2ccc(O)cc12 (configuration not stated)	6.3	2.4	-14.1	-28.2	49.4*	-2.3	-0.6	32.4*
COc1cccc2c1O[C@H]1C(=O)CC[C@H]3CN(C)CCC231 (some centres not stated)	7.9	6.5	9.2	-6.3	3.1	-3.7	.	.
N#Cc1c(Br)n(C2OC(CO)C(O)C2O)c2ncnc(N)c12 (configuration not stated)	4.6	-0.3	-1.0	-8.9	50.9*	-4.3	-0.4	100.1*
O=C(Nc1ccc(OC(=O)N2CCCCC2)cc1)N1CCOCC1	17.7	0.7	-20.1	10.0	-1.6	1.8	.	.
COc1ccc(-n2c(O)c(C(C)=NCCN3CCNCC3)c(=O)[nH]c2=O)cc1	7.1	8.2	-1.6	-10.4	4.1	-6.9	.	.
COc1ccc(NC2=NC(C)(C)CS2)cc1	-14.3	0.6	8.9	32.8	-6.0	-8.5	.	.
CC(=O)N1CC(=O)Nc2ccc(Cl)cc2C1c1ccccc1 (configuration not stated)	4.8	1.6	1.2	-10.3	7.1	-6.0	.	.
SMILES	CHRM1 PAM	TAAR1 agonist	TAAR1 antag	M1 antag	HTR2A ag	CHRM1 agonist	OPRM1 ag	m5-HT2A ag conf
COc1ccc(-c2nn(CCC#N)cc2C(=O)Nc2ccc(C(C)=O)cc2)cc1[N+](=O)[O-]	9.9	3.1	3.9	-12.0	-0.7	-2.2	.	.
O=C1C=CC(=O)C=C1	5.1	0.0	-2.5	-28.6	35.2*	-0.8	0.9*	3.2
CC(C)C12CN3CC(C(C)C)(CN(C1)C3c1cccnc1)C2=O (configuration not stated)	-0.7	0.2	3.5	2.6	3.9	-2.6	.	.
COc1ccc(-n2nnnc2C(c2cc3ccccc3o2)N2CCC(n3c(=O)[nH]c4ccccc43)CC2)cc1 (configuration not stated)	-3.9	8.5	50.6*	-10.5	15.7*	4.3	.	3.9
COc1cc2c(cc1OC)C13CCN4C=C5CCOC6CC(=O)N2C1C6C5CC43 (configuration not stated)	0.2	4.2	-16.4	-7.7	4.5	6.5	.	.
O=C(Oc1c(Cl)cc(Cl)c2ccccc12)N1CCCCC1	12.3	21.4	14.2	-13.0	14.6*	-4.3	0.2	5.5
CN1CC2CN(Cc3ccccc3)S(=O)(=O)C2C1 (configuration not stated)	2.5	1.5	-6.5	-15.4	-0.8	-1.7	.	.
C#CCOCOCC#CCN(CC)CC	5.2	12.3	8.9	-17.8	-2.2	-4.1	.	.
CN1CCN(C(=O)Cc2ccccc2)CC1	4.4	0.1	-0.8	-7.8	20.3*	-7.9	-0.8	0.7
O=C(O)c1[nH]c(=O)[nH]c(=O)c1F	5.4	-1.7	-18.3	-2.5	4.8	-2.4	.	.
NC1CCc2cc(O)c(O)cc2C1 (configuration not stated)	4.6	39.0*	-28.5	-19.8	57.7*	-4.0	-0.2	152.7*
N#CC1c2ccccc2C=CN1C(=O)c1ccc(N(CCCl)CCCl)cc1 (configuration not stated)	13.8	3.3	-24.2	-8.0	23.8*	0.9	-0.2	-4.8
Cc1ccc(S(=O)(=O)N2Cc3cc(-c4cccc(F)c4)ccc3-n3nncc3C2)cc1	4.7	-0.1	-3.0	2.3	0.4	-6.7	.	.
